In ChEMBL document CHEMBL1240360, “TMC278, a next-generation nonnucleoside reverse transcriptase inhibitor (NNRTI), active against wild-type and NNRTI-resistant HIV-1” (Antimicrob Agents Chemother, 2010):

Columns and labels:
MT4 = test: Cytotoxicity against human MT4 cells by cell based assay
How it was run: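 Cytotoxicity in MT4 cells from cell-based assays gave a 50% cytotoxic concentration, reported as a median with first- to third-quartile values over the stated number of experiments.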

[1] = system: Human immunodeficiency virus 2; test: Antiviral activity against Human immunodeficiency virus 2 ROD infected in human MT4 cells assessed as reduction in virus induced cytopathicity; assay type: functional, organism-based; conditions: Human immunodeficiency virus 2, ISOLATE ROD
How it was run: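 MT4 cells (1.5 × 10^5/ml) infected with HIV (MOI 0.01) were added to serial compound dilutions and incubated 5 days at 37°C in 5% CO2. Protection from virus-induced cell death was read by MTT tetrazolium colorimetry, giving an EC50 in micromolar.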

[2] = system: Human immunodeficiency virus 1; test: Antiviral activity against Human immunodeficiency virus 1 subtype A1 infected in human MT4 cells assessed as reduction in virus induced cytopathicity; assay type: functional, organism-based; conditions: Human immunodeficiency virus 1, subtype A1, MT4
How it was run: (§1)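 Recombinant viruses were made by recombining patient-derived HIV-1 RT-PR sequences into an RT-PR-deleted HXB2 proviral clone transfected into MT4 cells. Subtype was assigned from PR/RT sequence by Smith-Waterman alignment to HXB2. MT4 cells (1.5 × 10^5/ml) were infected at MOI 0.01 with serially diluted compound for 5 days at 37°C. Viability was read by MTT and EC50 derived.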

[3] = system: Human immunodeficiency virus 1; test: Antiviral activity against Human immunodeficiency virus 1 subtype F isolate 93BR029 infected in human PBMC cells by cell based assay; conditions: Human immunodeficiency virus 1, subtype F isolate 93BR029, PBMC
[4] = system: Human immunodeficiency virus 1; test: Antiviral activity against Human immunodeficiency virus 1 subtype C isolate 93IN101 infected in human PBMC cells by cell based assay; conditions: Human immunodeficiency virus 1, subtype C isolate 93IN101, PBMC
[5] = system: Human immunodeficiency virus 1; test: Antiviral activity against Human immunodeficiency virus 1 subtype F isolate 93BR020 infected in human PBMC cells by cell based assay; conditions: Human immunodeficiency virus 1, subtype F isolate 93BR020, PBMC
[6] = system: Human immunodeficiency virus 1; test: Antiviral activity against Human immunodeficiency virus 1 subtype C isolate 93MW959 infected in human PBMC cells by cell based assay; conditions: Human immunodeficiency virus 1, subtype C isolate 93MW959, PBMC
[7] = system: Human immunodeficiency virus 1; test: Antiviral activity against Human immunodeficiency virus 1 subtype G infected in human MT4 cells assessed as reduction in virus induced cytopathicity; assay type: functional, organism-based; how it was run: as §1
[8] = system: Human immunodeficiency virus 1; test: Antiviral activity against Human immunodeficiency virus 1 subtype C infected in human MT4 cells assessed as reduction in virus induced cytopathicity; assay type: functional, organism-based; how it was run: as §1
[9] = system: Human immunodeficiency virus 1; test: Antiviral activity against Human immunodeficiency virus 1 subtype E isolate CMU08 infected in human PBMC cells by cell based assay; conditions: Human immunodeficiency virus 1, subtype E isolate CMU08, PBMC
[10] = system: Human immunodeficiency virus 1; test: Antiviral activity against Human immunodeficiency virus 1 subtype D isolate 92UG024 infected in human PBMC cells by cell based assay; conditions: Human immunodeficiency virus 1, subtype D 92UG024, PBMC
[11] = system: Human immunodeficiency virus 1; test: Antiviral activity against Human immunodeficiency virus 1 subtype O isolate BCF03 infected in human PBMC cells by cell based assay; conditions: Human immunodeficiency virus 1, subtype O isolate BCF03, PBMC
[12] = system: Human immunodeficiency virus 1; test: Antiviral activity against Human immunodeficiency virus 1 subtype F1 infected in human MT4 cells assessed as reduction in virus induced cytopathicity; assay type: functional, organism-based; conditions: Human immunodeficiency virus 1, subtype F1, MT4; how it was run: as §1
[13] = system: Human immunodeficiency virus 1; test: Antiviral activity against Human immunodeficiency virus 1 subtype A isolate 92RW020 infected in human PBMC cells by cell based assay; conditions: Human immunodeficiency virus 1, subtype A isolate 92RW020, PBMC
[14] = system: Human immunodeficiency virus 1; test: Antiviral activity against Human immunodeficiency virus 1 subtype G isolate JV1083 infected in human PBMC cells by cell based assay; conditions: Human immunodeficiency virus 1, subtype G isolate JV1083, PBMC
[15] = system: Human immunodeficiency virus 1; test: Antiviral activity against Human immunodeficiency virus 1 subtype D isolate 92UG035 infected in human PBMC cells by cell based assay; conditions: Human immunodeficiency virus 1, subtype D 92UG035, PBMC
[16] = system: Human immunodeficiency virus 1; test: Antiviral activity against Human immunodeficiency virus 1 subtype B isolate WEJO infected in human PBMC cells by cell based assay
[17] = system: Human immunodeficiency virus 1; test: Antiviral activity against Human immunodeficiency virus 1 subtype O isolate BCF02 infected in human PBMC cells by cell based assay; conditions: Human immunodeficiency virus 1, subtype O isolate BCF02, PBMC
[18] = system: Human immunodeficiency virus 1; test: Antiviral activity against Human immunodeficiency virus 1 subtype B isolate 93BR021 infected in human PBMC cells by cell based assay; conditions: Human immunodeficiency virus 1, subtype B isolate 93BR021, PBMC
[19] = system: Human immunodeficiency virus 1; test: Antiviral activity against Human immunodeficiency virus 1 subtype D isolate 92UG001 infected in human PBMC cells by cell based assay; conditions: Human immunodeficiency virus 1, subtype D isolate 92UG001, PBMC
[20] = system: Human immunodeficiency virus 1; test: Antiviral activity against Human immunodeficiency virus 1 subtype AG infected in human MT4 cells assessed as reduction in virus induced cytopathicity; assay type: functional, organism-based; how it was run: as §1
[21] = system: Human immunodeficiency virus 1; test: Antiviral activity against Human immunodeficiency virus 1 subtype C isolate 92BR025 infected in human PBMC cells by cell based assay; conditions: Human immunodeficiency virus 1, subtype C isolate 92BR025, PBMC
[22] = system: Human immunodeficiency virus 1; test: Antiviral activity against Human immunodeficiency virus 1 subtype F isolate 93BR019 infected in human PBMC cells by cell based assay; conditions: Human immunodeficiency virus 1, subtype F isolate 93BR019, PBMC
[23] = system: Human immunodeficiency virus 1; test: Antiviral activity against Human immunodeficiency virus 1 subtype G isolate G3 infected in human PBMC cells by cell based assay; conditions: Human immunodeficiency virus 1, subtype G isolate G3, PBMC
[24] = system: Human immunodeficiency virus 1; test: Antiviral activity against Human immunodeficiency virus 1 subtype A isolate 92UG037 infected in human PBMC cells by cell based assay; conditions: Human immunodeficiency virus 1, subtype A isolate 92UG037, PBMC
[25] = system: Human immunodeficiency virus 1; test: Antiviral activity against Human immunodeficiency virus 1 subtype E isolate 92TH006 infected in human PBMC cells by cell based assay; conditions: Human immunodeficiency virus 1, subtype E 92TH006, PBMC
[26] = system: Human immunodeficiency virus 1; test: Antiviral activity against Human immunodeficiency virus 1 subtype A isolate 92UG029 infected in human PBMC cells by cell based assay; conditions: Human immunodeficiency virus 1, subtype A isolate 92UG029, PBMC
[27] = system: Human immunodeficiency virus 1; test: Antiviral activity against Human immunodeficiency virus 1 subtype E isolate 93TH073 infected in human PBMC cells by cell based assay; conditions: Human immunodeficiency virus 1, subtype E 93TH073, PBMC
[28] = system: Human immunodeficiency virus 1; test: Antiviral activity against Human immunodeficiency virus 1 subtype BG infected in human MT4 cells assessed as reduction in virus induced cytopathicity; assay type: functional, organism-based; how it was run: as §1
[29] = system: Human immunodeficiency virus 1; test: Antiviral activity against Human immunodeficiency virus 1 subtype B isolate JR-CSF infected in human PBMC cells by cell based assay
[30] = system: Human immunodeficiency virus 1; test: Antiviral activity against Human immunodeficiency virus 1 subtype G isolate RU132 infected in human PBMC cells by cell based assay; conditions: Human immunodeficiency virus 1, subtype G isolate RU132, PBMC
[31] = system: Human immunodeficiency virus 1; test: Antiviral activity against Human immunodeficiency virus 1 subtype D infected in human MT4 cells assessed as reduction in virus induced cytopathicity; assay type: functional, organism-based; how it was run: as §1
[32] = system: Human immunodeficiency virus 1; test: Antiviral activity against Human immunodeficiency virus 1 subtype AE infected in human MT4 cells assessed as reduction in virus induced cytopathicity; assay type: functional, organism-based; how it was run: as §1
[33] = system: Human immunodeficiency virus 1; test: Antiviral activity against Human immunodeficiency virus 1 subtype (H) infected in human MT4 cells assessed as reduction in virus induced cytopathicity; assay type: functional, organism-based; how it was run: as §1
[34] = system: Human immunodeficiency virus 1; test: Antiviral activity against Human immunodeficiency virus 1 subtype O misolate BCF01 infected in human PBMC cells by cell based assay; conditions: Human immunodeficiency virus 1, subtype O isolate BCF01, PBMC
[35] = system: Human immunodeficiency virus 1; test: Antiviral activity against Human immunodeficiency virus 1 3B infected in human MT4 cells assessed as reduction in virus induced cytopathicity; assay type: functional, organism-based
How it was run: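 MT4 cells (1.5 × 10^5/ml) infected with HIV-1 IIIB at MOI 0.01 and added to serially diluted compound. Cultures incubated 5 days at 37°C under 5% CO2. Cell viability, as protection from virus-induced killing, read by MTT tetrazolium colorimetry. EC50 reported as median with first to third quartiles over n experiments.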

O=C1Nc2ccc(Cl)cc2[C@@](C#CC2CC2)(C(F)(F)F)O1 [EFAVIRENZ]
Activity (MT4): 40.02 µM | EC50 [1]: 24800 nM

Cc1cc(C#N)cc(C)c1Oc1nc(Nc2ccc(C#N)cc2)nc(N)c1Br [ETRAVIRINE]
EC50 [2]: 1.39 nM | EC50 [3]: 1.06 nM | EC50 [4]: 2.72 nM | EC50 [5]: 1.08 nM | EC50 [6]: 1.01 nM | EC50 [7]: 0.24 nM | EC50 [8]: 0.52 nM | EC50 [9]: 3.47 nM | EC50 [10]: 3.18 nM | EC50 [11]: 149 nM | EC50 [12]: 0.35 nM | EC50 [13]: 0.48 nM | EC50 [14]: 1.45 nM | EC50 [15]: 0.44 nM | EC50 [16]: 0.43 nM | EC50 [17]: 52.8 nM | EC50 [18]: 1.35 nM | EC50 [19]: 0.9 nM | EC50 [20]: 0.46 nM | EC50 [21]: 1.7 nM | Activity (MT4): > 64 µM | EC50 [22]: 0.46 nM | EC50 [23]: 0.66 nM | EC50 [24]: 1.42 nM | EC50 [25]: 0.5 nM | EC50 [26]: 1.45 nM | EC50 [27]: 0.21 nM | EC50 [28]: 0.67 nM | EC50 [29]: 1.02 nM | EC50 [1]: 5670 nM | EC50 [30]: 1.7 nM | EC50 [31]: 1.13 nM | EC50 [32]: 0.65 nM | EC50 [33]: 0.51 nM | EC50 [34]: 16.4 nM | EC50 [35]: 2.73 nM
